Active and inactive are the calls of the source. The rule behind the calls is not given here.
Experiments:
Human betaherpesvirus 5 [1] = experiment: Antiviral activity against HCMV AD169 infected in HEL cells assessed as reduction in virus-induced cytopathic effect after 6 to 7 days; type: functional, organism-based; settings: Human betaherpesvirus 5, AD169, HEL
How it was run: (§1)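 Confluent HEL fibroblasts were inoculated with 100 CCID50 of HCMV. After 2 h adsorption the inoculum was removed and cells were incubated with varying compound concentrations. Viral cytopathicity was recorded 6-7 days post-infection. […] Data are the mean of two independent experiments.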

Human betaherpesvirus 5 [2] = experiment: Antiviral activity against HCMV Davis infected in HEL cells assessed as reduction in virus-induced cytopathic effect after 6 to 7 days; type: functional, organism-based; settings: Human betaherpesvirus 5, Davis; how it was run: as §1
Human alphaherpesvirus 3 [3] = experiment: Antiviral activity against TK-positive VZV Oka infected in HEL cells assessed as reduction in plaque formation after 5 days; type: functional, organism-based; settings: Human alphaherpesvirus 3, strain Oka vaccine, 120 h
Human alphaherpesvirus 3 [4] = experiment: Antiviral activity against TK-defecient VZV 07-1 infected in HEL cells assessed as reduction in plaque formation after 5 days; type: functional, organism-based; settings: Human alphaherpesvirus 3, 07-1, HEL, 120 h
Human alphaherpesvirus 1 [5] = experiment: Antiviral activity against HSV1 KOS infected in HEL cells assessed as reduction in virus-induced cytopathic effect after 2 to 3 days; type: functional, organism-based; settings: Human alphaherpesvirus 1, KOS
How it was run: (§2)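 Confluent HEL fibroblasts were infected with 100 CCID50 of HSV. After 2 h adsorption the virus was removed and cells were incubated with varying compound concentrations. Virus-induced cytopathicity was scored 2-3 days post-infection. […] Data are the mean of two independent experiments.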

Human alphaherpesvirus 1 [6] = experiment: Antiviral activity against acyclovir-resistant HSV1 KOS harboring TK- mutant infected in HEL cells assessed as reduction in virus-induced cytopathic effect after 2 to 3 days; type: functional, organism-based; settings: Human alphaherpesvirus 1, KOS; how it was run: as §2
Human alphaherpesvirus 2 = experiment: Antiviral activity against HSV2 strain G infected in HEL cells assessed as reduction in virus-induced cytopathic effect after 2 to 3 days; type: functional, organism-based; settings: Human alphaherpesvirus 2, strain G; how it was run: as §2
[7] = Cytotoxicity against HEL cells assessed as reduction in cell viability after 3 days by coulter counting method; type: cell-based; settings: human
How it was run: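 HEL fibroblasts seeded at 5 x 10^3 cells/well, left to proliferate 24 h, then given medium with varying compound concentrations. After 3 days at 37 °C, cells counted with a Coulter counter.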

Influenza A virus = experiment: Antiviral activity against Influenza A virus A/Ned/378/05(H1N1) infected in MDCK cells assessed as reduction in virus-induced cytopathic effect by MTS assay; type: functional, organism-based
H3N2 subtype = experiment: Antiviral activity against Influenza A virus A/HK/7/87(H3N2) infected in MDCK cells assessed as reduction in virus-induced cytopathic effect by MTS assay; type: functional, organism-based; settings: A/Hong Kong/7/1987(H3N2)
Influenza B virus = experiment: Antiviral activity against Influenza B virus B/Ned/537/05 infected in MDCK cells assessed as reduction in virus-induced cytopathic effect by MTS assay; type: functional, organism-based; settings: B/Ned/537/05, MDCK
[8] = Cytotoxicity against MDCK cells assessed as reduction in cell viability by MTS assay; type: cell-based, Canis lupus familiaris; settings: dog
[9] = Cytotoxicity against MDCK cells assessed as alteration in cell morphology by microscopic method; type: cell-based, Canis lupus familiaris; settings: dog
How it was run: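 MDCK cells exposed to compounds (up to 100 µM) and examined microscopically. MCC taken as the minimum concentration causing a detectable alteration of normal cell morphology.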

[10] = test system: Respiratory syncytial virus; experiment: Antiviral activity against RSV infected in human HeLa cells at 100 uM; type: functional, organism-based
HeLa = experiment: Cytotoxicity against human HeLa cells at 100 uM; type: cell-based
[11] = Cytotoxicity against HEL cells assessed as alteration in cell morphology after 3 days by microscopic method; type: cell-based; settings: human
How it was run: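 HEL cells were treated with test compounds. MCC is the minimum concentration causing a microscopically detectable alteration of cell morphology. Data are the mean of two independent experiments.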

[12] = Selectivity index, ratio of CC50 for HEL cells to EC50 for TK-positive VZV Oka infected in HEL cells; type: toxicity, cell-based; settings: human, read-out: Ratio CC50/EC50
How it was run: (§3)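 SI = CC50/EC50, with both values from HEL fibroblasts. For the antiviral part, confluent cultures were inoculated with 100 CCID50 (HSV) or 20 PFU (VZV Oka). After 2 h adsorption the inoculum was removed and compounds added. Cytopathicity was scored at 2-3 days (HSV) and plaques at 5 days (VZV). CC50 came from Coulter counting of cell growth after 3 days.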

[13] = Selectivity index, ratio of CC50 for HEL cells to EC50 for HSV1 KOS infected in HEL cells; type: toxicity, cell-based; settings: human, read-out: Ratio CC50/EC50; how it was run: as §3
[14] = Selectivity index, ratio of CC50 for HEL cells to EC50 for HSV2 strain G infected in HEL cells; type: toxicity, cell-based; settings: human, read-out: Ratio CC50/EC50; how it was run: as §3
[15] = Ratio of EC50 for TK-defecient VZV 07-1 infected in HEL cells to EC50 for TK-positive VZV Oka infected in HEL cells; type: functional
How it was run: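 Confluent HEL fibroblasts were inoculated with 20 PFU of VZV, either TK− strain 07−1 or Oka. After 2 h adsorption the inoculum was removed and compound was added at varying concentrations. […] The ratio is the TK− EC50 over the Oka EC50.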

Human alphaherpesvirus 1 [16] = experiment: Ratio of EC50 for acyclovir-resistant HSV1 KOS harboring TK- mutant infected in HEL cells to EC50 for HSV1 KOS infected in HEL cells; type: functional
How it was run: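 HEL fibroblasts were infected with 100 CCID50 of TK− ACV-resistant HSV-1 KOS or wild-type KOS, with 2 h adsorption, then incubated with varying compound concentrations. Cytopathicity was read at 2-3 days to give EC50 values. The ratio is TK− EC50 divided by wild-type EC50.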

Escherichia coli = experiment: Antibacterial activity against Escherichia coli; type: functional, organism-based
Enterococcus faecium = experiment: Antibacterial activity against Streptococcus faecium; type: functional, organism-based

Compound	EC50 (Human betaherpesvirus 5 [1]) [µM]	EC50 (Human betaherpesvirus 5 [2]) [µM]	EC50 (Human alphaherpesvirus 3 [3]) [µM]	EC50 (Human alphaherpesvirus 3 [4]) [µM]	EC50 (Human alphaherpesvirus 1 [5]) [µM]	EC50 (Human alphaherpesvirus 1 [6]) [µM]	EC50 (Human alphaherpesvirus 2) [µM]	CC50 at 72 h [7] [µM]	EC50 (Influenza A virus) [µM]	EC50 (H3N2 subtype) [µM]	EC50 (Influenza B virus) [µM]	CC50 [8] [µM]	MCC [9] [µM]	Activity [10]	Activity (HeLa)	further results
Cc1cn([C@@H]2C[C@H](O)[C@@H](CO)O2)c(=O)c[n+]1[O-]	> 82	> 412	328	> 412	> 412	> 412	> 412	> 412	–	–	–	–	–	–	–	–
O=c1c[n+]([O-])ccn1[C@H]1C[C@H](O)[C@@H](CO)O1	> 438	> 438	> 438	> 438	> 438	> 438	> 438	> 438	–	–	–	–	–	–	–	–
O=c1c[n+]([O-])ccn1[C@@H]1O[C@H](CO)[C@@H](O)[C@H]1O	–	–	–	–	–	–	–	–	> 100	> 100	> 100	> 100	> 100	inactive	Non-Toxic	–
Cc1c[nH]c(=O)c[n+]1[O-]	–	–	–	–	–	–	–	–	> 100	> 100	> 100	> 100	> 100	inactive	Non-Toxic	–
Cc1cn([C@@H]2O[C@H](CO)[C@@H](O)[C@H]2O)c(=O)c[n+]1[O-]	–	–	–	–	–	–	–	–	> 100	> 100	> 100	> 100	> 100	inactive	Non-Toxic	–
Cc1cn([C@H]2O[C@H](CO)[C@@H](O)[C@H]2O)c(=O)c[n+]1[O-]	–	–	–	–	–	–	–	–	> 100	> 100	> 100	> 100	> 100	inactive	Non-Toxic	–
Nc1ccn(C[C@@H](CO)OCP(=O)(O)O)c(=O)n1 [CIDOFOVIR]	1.04	1.58	–	–	2.81	1.56	1.97	> 358	–	–	–	–	–	–	–	MCC at 72 h [11]: > 358 µM
O=c1c[n+]([O-])ccn1[C@H]1O[C@H](CO)[C@@H](O)[C@H]1O	–	–	–	–	–	–	–	–	> 100	> 100	> 100	> 100	> 100	inactive	Non-Toxic	–
O=c1c[n+]([O-])ccn1[C@@H]1C[C@H](O)[C@@H](CO)O1	> 87	> 438	438	> 438	> 438	> 438	> 438	> 438	–	–	–	–	–	–	–	–
CCc1cn([C@H]2C[C@H](O)[C@@H](CO)O2)c(=O)c[n+]1[O-]	> 78	> 78	7.77	138	8.55	> 390	145	> 390	–	–	–	–	–	–	–	–
CCc1cn([C@@H]2O[C@H](CO)[C@@H](O)[C@H]2O)c(=O)c[n+]1[O-]	–	–	–	–	–	–	–	–	> 100	> 100	> 100	> 100	> 100	inactive	Non-Toxic	–
CCc1cn([C@H]2O[C@H](CO)[C@@H](O)[C@H]2O)c(=O)c[n+]1[O-]	–	–	–	–	–	–	–	–	> 100	> 100	> 100	> 100	> 100	inactive	Non-Toxic	–
Cc1cn([C@H]2C[C@H](O)[C@@H](CO)O2)c(=O)c[n+]1[O-]	> 412	> 412	0.99	6.91	1.79	59.4	17.5	> 412	–	–	–	–	–	–	–	MCC at 72 h [11]: 169 µM; selectivity ratio [12]: > 416; selectivity ratio [13]: 230; selectivity ratio [14]: 24; Ratio EC50 [15]: 7; Ratio EC50 (Human alphaherpesvirus 1 [16]): 30
O=c1c[n+]([O-])cc[nH]1	–	–	–	–	–	–	–	–	> 100	> 100	> 100	> 100	> 100	inactive	Non-Toxic	EC50 (Escherichia coli): 10 µM; EC50 (Enterococcus faecium): 8 µM
Nc1nc2c(ncn2COCCO)c(=O)[nH]1 [ACYCLOVIR]	–	–	–	–	0.38	88.8	–	> 444	–	–	–	–	–	–	–	MCC at 72 h [11]: > 444 µM
CCc1cn([C@@H]2C[C@H](O)[C@@H](CO)O2)c(=O)c[n+]1[O-]	> 78	> 78	142	174	174	> 390	204	> 390	–	–	–	–	–	–	–	–
CCc1c[nH]c(=O)c[n+]1[O-]	–	–	–	–	–	–	–	–	> 100	> 100	> 100	> 100	> 100	inactive	Non-Toxic	–
O=c1[nH]c(=O)n([C@H]2C[C@H](O)[C@@H](CO)O2)cc1/C=C/Br [BRIVUDINE]	–	–	0.035	6.66	0.068	20.1	–	> 300	–	–	–	–	–	–	–	MCC at 72 h [11]: > 300 µM

— ChEMBL document CHEMBL4251608, “Emimycin and its nucleoside derivatives: Synthesis and antiviral activity” (Eur J Med Chem, 2018)
